From ChEMBL document CHEMBL1148736, “N-Acylthiadiazolines, a new class of liver X receptor agonists with selectivity for LXRbeta” (J Med Chem, 2007) come the findings set out here.

Calls of active or inactive are those of the source. No cut-off for these calls is given here.

A short description of series [1]: AUC in C57BL/6 mouse at 20 mg/kg, po. Conditions: plasma. The class given is ADME, organism-based. The arrangement: dose 20 mg/kg, route oral. The gist of the method:
(§1)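 Mouse PK study, IV and PO; compound formulated at 2.5 mg/mL in PEG300/Tween 80 (4:1). IV dose 5 mpk (AUC, Cmax, clearance, Vss); oral dose 20 mpk (AUC, Cmax, bioavailability, t1/2).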

The target of series [2] is T1, Oxysterols receptor LXR-alpha (Homo sapiens) (UniProt Q13133).
T1 sequence (whole entry): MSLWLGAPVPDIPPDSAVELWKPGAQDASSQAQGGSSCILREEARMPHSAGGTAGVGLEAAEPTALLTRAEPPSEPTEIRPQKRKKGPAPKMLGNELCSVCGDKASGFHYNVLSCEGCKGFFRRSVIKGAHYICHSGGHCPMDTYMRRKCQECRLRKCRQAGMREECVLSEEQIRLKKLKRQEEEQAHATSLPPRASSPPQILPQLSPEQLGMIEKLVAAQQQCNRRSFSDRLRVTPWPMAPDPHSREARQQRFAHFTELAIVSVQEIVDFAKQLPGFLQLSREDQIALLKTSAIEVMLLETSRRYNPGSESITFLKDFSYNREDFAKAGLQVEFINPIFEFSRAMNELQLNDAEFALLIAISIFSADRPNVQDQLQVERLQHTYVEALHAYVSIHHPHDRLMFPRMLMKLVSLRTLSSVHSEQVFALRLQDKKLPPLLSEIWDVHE
Description: Agonist activity at GAL-linked human LXRalpha expressed in THP1 cells assessed as stimulation of co-activator recruitment by FRET assay relative to GW-3965. It is filed as functional. The gist of the method: (§2)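 Cell-free TR-FRET coactivator recruitment: 20 nM His-tagged hLXRα or hLXRβ, 300 nM biotinylated SRC-1 peptide, Eu-anti-His antibody, APC-streptavidin. 12-point curves from 20 µM; 1 h at 37 °C. Duplicate. %E = maximal coactivator recruitment relative to reference dual agonist in same experiment.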

In series [3] the target is T2, Oxysterols receptor LXR-beta (Homo sapiens, UniProt P55055).
T2 sequence (P55055 whole entry): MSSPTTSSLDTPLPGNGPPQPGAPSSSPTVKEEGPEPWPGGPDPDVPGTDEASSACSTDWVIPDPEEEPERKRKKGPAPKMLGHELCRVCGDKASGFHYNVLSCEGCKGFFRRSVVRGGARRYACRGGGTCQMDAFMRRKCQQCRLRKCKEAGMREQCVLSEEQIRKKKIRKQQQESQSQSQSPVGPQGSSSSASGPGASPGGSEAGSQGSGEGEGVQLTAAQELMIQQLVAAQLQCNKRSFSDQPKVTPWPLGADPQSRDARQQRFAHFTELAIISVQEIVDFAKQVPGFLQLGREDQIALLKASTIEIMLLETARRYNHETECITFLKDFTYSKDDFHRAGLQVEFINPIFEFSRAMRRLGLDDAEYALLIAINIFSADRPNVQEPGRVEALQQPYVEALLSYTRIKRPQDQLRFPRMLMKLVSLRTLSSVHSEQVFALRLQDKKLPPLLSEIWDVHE
Kind of series: Agonist activity at GAL-linked human LXRbeta expressed in THP1 cells assessed as stimulation of co-activator recruitment by FRET assay. It is filed as functional. The gist of the method:
as §2

Another series relates to THP-1. Description: Increase in ABCA1 gene expression in THP1 cells at 1 uM relative to GW-3965. It is filed as functional, Homo sapiens. The gist of the method: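 THP-1 cells differentiated with 40 ng/mL PMA for 1 day, then switched to RPMI with 2% lipoprotein-deficient FBS. Compound added 6 h later at 1 or 10 µM in DMSO, incubated 24 h. ABCA1 mRNA by one-step TaqMan qRT-PCR, triplicate, multiplexed with 36B4; fold induction vs DMSO, expressed relative to reference dual agonist.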

Series [4] concerns HepG2. Description: Increase in FAS gene expression in HepG2 cells at 10 uM relative to GW-3965. The class given is functional, Homo sapiens.
The subject of series [5] is HepG2. Kind of series: Increase in FAS gene expression in HepG2 cells at 1 uM relative to GW-3965. It is filed as functional, Homo sapiens.
Series [6] deals with T2, Oxysterols receptor LXR-beta. Kind of series: Activity at human LXRbeta by Gal4 transactivation assay. Put shortly:
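GAL4 DBD fused to hLXRα or hLXRβ LBD in pcDNA3, co-transfected into HepG2 with luciferase reporter. Cells in DMEM with 10% lipoprotein-deficient FBS, 7.5 µM lovastatin, 100 µM mevalonic acid. Ligand added 24 h post-transfection as 11-point curves from 10 µM; luciferase read after 16 h. Run in quadruplicate. %E = max fold induction vs max fold induction of reference dual agonist in same experiment.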

The target of series [7] is T3, Bile acid receptor (Homo sapiens) (UniProt Q96RI1).
T3 sequence (whole entry): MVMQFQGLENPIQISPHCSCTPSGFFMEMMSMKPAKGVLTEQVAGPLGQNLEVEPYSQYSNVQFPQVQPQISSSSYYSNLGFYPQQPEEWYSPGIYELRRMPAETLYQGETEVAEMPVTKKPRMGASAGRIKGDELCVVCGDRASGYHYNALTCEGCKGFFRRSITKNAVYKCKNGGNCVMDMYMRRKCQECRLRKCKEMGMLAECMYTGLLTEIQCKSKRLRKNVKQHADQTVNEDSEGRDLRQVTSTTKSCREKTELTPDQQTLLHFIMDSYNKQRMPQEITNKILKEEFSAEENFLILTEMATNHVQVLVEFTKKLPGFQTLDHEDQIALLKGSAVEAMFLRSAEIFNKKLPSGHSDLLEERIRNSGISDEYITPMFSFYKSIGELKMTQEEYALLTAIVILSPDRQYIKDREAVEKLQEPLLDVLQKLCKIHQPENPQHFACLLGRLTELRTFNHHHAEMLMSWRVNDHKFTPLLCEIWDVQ
Kind of series: Activity at FXR by cell based assay. The class given is functional.

Series [8] can be described thus: Cmax in C57BL/6 mouse at 20 mg/kg, po. It is filed as ADME, organism-based. Details: dose 20 mg/kg, route oral. As to conditions: in vivo. Put shortly: as §1
Series [9] in a line: Stability in human liver microsomes at 1 uM after 30 mins. It is filed as ADME, Microsome. As to conditions: read-out: Stability. Put shortly:
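Incubated at 1 µM with human liver microsomes; percent parent remaining measured at 30 min.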

Turning to `COc1cccc(C2SC(c3ccc(Cl)cc3)=NN2C(=O)c2c(F)cc(F)cc2F)c1OC` (racemic), in series [1], the AUC is 7920 ng·h/mL. For the same compound, the Efficacy in series [2] came out at 42%. In addition, the EC50 in [3] is 250 nM; in [6] it was 98 nM. Moreover, the Activity in the series with THP-1 was 34%; with HepG2 [4], 33%; with HepG2 [5], 10%. Also, the outcome in [7] was inactive. The compound further showed a Cmax in series [8] of 4.9 µM. Besides, the remaining at 0.5 h, 1 µM in series [9] was found to be 70%.
